ChEMBL document CHEMBL1649109, “Antiparasitic activities and toxicities of individual enantiomers of the 8-aminoquinoline 8-[(4-amino-1-methylbutyl)amino]-6-methoxy-4-methyl-5-[3,4-dichlorophenoxy]quinoline succinate” (Antimicrob Agents Chemother, 2008)
Active and inactive are the calls of the source. The calls are words filed in the database; no cut-off is given here.

Experiments:
Plasmodium berghei [1] = test: Antimalarial activity against Plasmodium berghei KBG-173 infected in Swiss(CD-1) mouse assessed as mean survival time at 1 mg/kg/day, po treated for 3 days; format: functional
Summary of the method: (§1)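 CD-1 mice, 5 weeks old, male or female, groups of five, infected with 5 × 10^4 P. berghei KBG-173 parasitized erythrocytes. Drug in 0.5% hydroxyethylcellulose/0.1% Tween 80, given orally once daily on days 3, 4 and 5 post-infection. Parasitemia from blood films on day +6. Read-out also includes increase in mean survival time over controls and survivors at day +34.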

Plasmodium berghei [2] = test: Antimalarial activity Plasmodium berghei KBG-173 infected in Swiss(CD-1) mouse assessed as survival at 2 mg/kg, po pretreated 1 day before infection measured on day 30; format: functional, organism-based; set-up: dose 2 mg/kg
Summary of the method: (§2)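 CD-1 mice, 5 weeks old, male or female, groups of five, infected with 5 × 10^4 P. berghei KBG-173 parasitized erythrocytes. One 2 mg/kg oral dose given on a single day, from day −3 to +2 relative to inoculation. Controls untreated. Read-out is increase in mean survival time over controls and number alive at day +30.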

Plasmodium berghei [3] = test: Antimalarial activity Plasmodium berghei KBG-173 infected in Swiss(CD-1) mouse assessed as mean survival time at 2 mg/kg, po treated 2 day postinfection; format: functional; summary of the method: as §2
Plasmodium berghei [4] = test: Antimalarial activity Plasmodium berghei KBG-173 infected in Swiss(CD-1) mouse assessed as survival at 2 mg/kg, po pretreated 2 days before infection measured on day 30; format: functional, organism-based; set-up: dose 2 mg/kg; summary of the method: as §2
Plasmodium berghei [5] = test: Antimalarial activity Plasmodium berghei KBG-173 infected in Swiss(CD-1) mouse assessed as mean survival time at 2 mg/kg, po treated 1 day postinfection; format: functional; summary of the method: as §2
Canis familiaris [6] = test: Toxicity in Beagle dog assessed as increase in methemoglobin level at 1.91 mg/kg/day, po after 6 days; format: organism-based, Canis lupus familiaris; set-up: route oral; details: in vivo, 144 h
Summary of the method: (§3)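 Beagle dogs, one male and one female per enantiomer, given 0.64 mg/kg/day (0.5 mg/kg base) orally for 4 days. After a 5-week washout the same dogs received 1.91 mg/kg/day for 4 days. Methemoglobin sampled from days −6 to 36. Each dog's values are mean of duplicate determinations.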

Pneumocystis carinii [7] = test: Antimicrobial activity against Pneumocystis carinii infected BALB/c mouse at 0.25 mg/kg/day, po after 21 days administered 4 weeks postinfection by Giemsa staining method; format: functional, organism-based
Summary of the method: (§4)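 Female BALB/c mice, 6-8 weeks, immunosuppressed with dexamethasone […] in drinking water, then inoculated transtracheally with 10^6 P. carinii. From 4 weeks post-inoculation, drug given in drinking water for 3 weeks, 10 mice/group, intake monitored. Lung impression smears stained with Giemsa or methenamine silver, read blinded. Graded 0-5 on a log scale; group mean ± SE.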

Plasmodium berghei [8] = test: Antimalarial activity Plasmodium berghei KBG-173 infected in Swiss(CD-1) mouse assessed as increase in mean survival time over control at 2 mg/kg, po pretreated 1 day before infection
Leishmania donovani [9] = test: Antileishmanial activity against Leishmania donovani HU3 infected in mouse assessed as inhibition of parasites in liver at 0.4 mg/kg/day, po treated for 5 days administered 7 days postinfection measured after 14 days post-infection; format: functional
Summary of the method: (§5)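 L. donovani HU3 amastigotes, 1 × 10^7 given IV to mice. From day 7 post-infection, dosed orally once daily for 5 days in 0.25% methylcellulose-10% ethanol; reference stibogluconate given SC. Mice killed at day 14 post-infection. Parasite burden counted on liver impression smears against untreated controls. ED50 from linear regression, with 95% confidence limits.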

Pneumocystis carinii [10] = test: Antimicrobial activity against Pneumocystis carinii infected BALB/c mouse at 5 mg/kg/day, po after 21 days administered 4 weeks postinfection by Giemsa staining method; format: functional, organism-based; summary of the method: as §4
Plasmodium berghei [11] = test: Antimalarial activity Plasmodium berghei KBG-173 infected in Swiss(CD-1) mouse assessed as survival at 2 mg/kg, po treated 2 day postinfection measured on day 30; format: functional, organism-based; set-up: dose 2 mg/kg; summary of the method: as §2
Pneumocystis carinii [12] = test: Antimicrobial activity against Pneumocystis carinii infected BALB/c mouse at 1 mg/kg/day, po after 21 days administered 4 weeks postinfection by methenamine silver nitrate staining method; format: functional, organism-based; summary of the method: as §4
Plasmodium berghei [13] = test: Antimalarial activity against Plasmodium berghei KBG-173 infected in Swiss(CD-1) mouse assessed as mean survival time at 0.25 mg/kg/day, po treated for 3 days; format: functional; summary of the method: as §1
Pneumocystis carinii [14] = test: Antimicrobial activity against Pneumocystis carinii infected BALB/c mouse at 0.25 mg/kg/day, po after 21 days administered 4 weeks postinfection by methenamine silver nitrate staining method; format: functional, organism-based; summary of the method: as §4
Canis familiaris [15] = test: Toxicity in Beagle dog assessed as increase in methemoglobin level at 1.91 mg/kg/day, po after 8 days; format: organism-based, Canis lupus familiaris; set-up: route oral; details: in vivo, 192 h; summary of the method: as §3
Leishmania donovani [16] = test: Antileishmanial activity against Leishmania donovani HU3 infected in mouse assessed as inhibition of parasites in liver at 10 mg/kg/day, po treated for 5 days administered 7 days postinfection measured after 14 days post-infection; format: functional; summary of the method: as §5
Plasmodium berghei [17] = test: Antimalarial activity Plasmodium berghei KBG-173 infected in Swiss(CD-1) mouse assessed as mean survival time at 2 mg/kg, po pretreated 2 days before infection; format: functional; summary of the method: as §2
Plasmodium berghei [18] = test: Antimalarial activity against Plasmodium berghei KBG-173 infected in Swiss(CD-1) mouse assessed as survival at 1 mg/kg/day, po treated for 3 days measured on day 34; format: functional, organism-based; summary of the method: as §1
Plasmodium berghei [19] = test: Antimalarial activity against Plasmodium berghei KBG-173 infected in Swiss(CD-1) mouse assessed as mean survival time at 4 mg/kg/day, po treated for 3 days; format: functional; summary of the method: as §1
Plasmodium berghei [20] = test: Antimalarial activity against Plasmodium berghei KBG-173 infected in Swiss(CD-1) mouse assessed as parasitemia at 1 mg/kg/day, po treated for 3 days measured on day 6
Plasmodium berghei [21] = test: Antimalarial activity against Plasmodium berghei KBG-173 infected in Swiss(CD-1) mouse assessed as reduction in parasitemia at 4 mg/kg/day, po treated for 3 days measured on day 6; format: functional; set-up: scale not given: the % may be the effect or the level left; summary of the method: as §1
Pneumocystis carinii [22] = test: Antimicrobial activity against Pneumocystis carinii infected BALB/c mouse at 5 mg/kg/day, po after 21 days administered 4 weeks postinfection by methenamine silver nitrate staining method; format: functional, organism-based; summary of the method: as §4
Plasmodium berghei [23] = test: Antimalarial activity Plasmodium berghei KBG-173 infected in Swiss(CD-1) mouse assessed as survival at 2 mg/kg, po treated at day of infection measured on day 30; format: functional, organism-based; set-up: dose 2 mg/kg; summary of the method: as §2
Plasmodium berghei [24] = test: Antimalarial activity Plasmodium berghei KBG-173 infected in Swiss(CD-1) mouse assessed as mean survival time at 2 mg/kg, po treated at day of infection; format: functional; summary of the method: as §2
Leishmania donovani [25] = test: Antileishmanial activity against Leishmania donovani HU3 infected in mouse assessed as inhibition of parasites in liver at 5 mg/kg/day, po treated for 5 days administered 7 days postinfection measured after 14 days post-infection; format: functional; summary of the method: as §5
Plasmodium berghei [26] = test: Antimalarial activity against Plasmodium berghei KBG-173 infected in Swiss(CD-1) mouse assessed as survival at 4 mg/kg/day, po treated for 3 days measured on day 34; format: functional, organism-based; summary of the method: as §1
Canis familiaris [27] = test: Toxicity in Beagle dog assessed as increase in methemoglobin level at 1.91 mg/kg/day, po; format: organism-based, Canis lupus familiaris; set-up: route oral; details: in vivo; summary of the method: as §3
Plasmodium berghei [28] = test: Antimalarial activity against Plasmodium berghei KBG-173 infected in Swiss(CD-1) mouse assessed as survival at 0.25 mg/kg/day, po treated for 3 days measured on day 34; format: functional, organism-based; summary of the method: as §1
Plasmodium berghei [29] = test: Antimalarial activity Plasmodium berghei KBG-173 infected in Swiss(CD-1) mouse assessed as mean survival time at 2 mg/kg, po pretreated 3 days before infection; format: functional; summary of the method: as §2
Pneumocystis carinii [30] = test: Antimicrobial activity against Pneumocystis carinii infected BALB/c mouse at 1 mg/kg/day, po after 21 days administered 4 weeks postinfection by Giemsa staining method; format: functional, organism-based; summary of the method: as §4
Canis familiaris [31] = test: Toxicity in Beagle dog assessed as increase in methemoglobin level at 1.91 mg/kg/day, po after 2 days; format: organism-based, Canis lupus familiaris; set-up: route oral; details: in vivo, 48 h; summary of the method: as §3
Mus musculus = test: Toxicity in Leishmania donovani HU3 infected mouse at 100 mg/kg/day, po treated for 5 days administered 7 days postinfection; format: organism-based; set-up: route oral; details: in vivo; summary of the method: as §5
Plasmodium berghei [32] = test: Antimalarial activity against Plasmodium berghei KBG-173 infected in Swiss(CD-1) mouse assessed as parasitemia at 0.25 mg/kg/day, po treated for 3 days measured on day 6
Plasmodium berghei [33] = test: Antimalarial activity Plasmodium berghei KBG-173 infected in Swiss(CD-1) mouse assessed as survival at 2 mg/kg, po treated 1 day postinfection measured on day 30; format: functional, organism-based; set-up: dose 2 mg/kg; summary of the method: as §2

Structure (SMILES): COc1cc(N[C@@H](C)CCCN)c2nccc(C)c2c1Oc1ccc(Cl)c(Cl)c1.O=C(O)CCC(=O)O
- MST (Plasmodium berghei [1]): 6 days
- Activity (Plasmodium berghei [2]): Active
- MST (Plasmodium berghei [3]): 1.2 days
- Activity (Plasmodium berghei [4]): Active
- MST (Plasmodium berghei [5]): 0 days
- Activity (Canis familiaris [6]): Toxic
- Activity (Pneumocystis carinii [7]): Active
- ΔMST (Plasmodium berghei [8]): 0.6 days
- inhibition in vivo at 0.4 mg/kg/day (Leishmania donovani [9]): 41.2%
- Activity (Pneumocystis carinii [10]): Active
- Activity (Plasmodium berghei [11]): Active
- Activity (Pneumocystis carinii [12]): Active
- MST (Plasmodium berghei [13]): 0 days
- Activity (Pneumocystis carinii [14]): Active
- Activity (Canis familiaris [15]): Toxic
- inhibition in vivo at 10 mg/kg/day (Leishmania donovani [16]): 99.6%
- MST (Plasmodium berghei [17]): 0 days
- Activity (Plasmodium berghei [18]): Active
- MST (Plasmodium berghei [19]): 11 days
- Activity (Plasmodium berghei [20]): 27.4%
- Activity (Plasmodium berghei [21]): 1.1%
- Activity (Pneumocystis carinii [22]): Active
- Activity (Plasmodium berghei [23]): Active
- MST (Plasmodium berghei [24]): 3.4 days
- inhibition in vivo at 5 mg/kg/day (Leishmania donovani [25]): 65%
- Activity (Plasmodium berghei [26]): Active
- Activity (Canis familiaris [27]): Toxic
- Activity (Plasmodium berghei [28]): Active
- MST (Plasmodium berghei [29]): 0 days
- Activity (Pneumocystis carinii [30]): Active
- Activity (Canis familiaris [31]): Toxic
- Activity (Mus musculus): Toxic
- Activity (Plasmodium berghei [32]): 28.2%
- Activity (Plasmodium berghei [33]): Active
